# Data as given in ChEMBL document CHEMBL4219124, “Alleviating CYP and hERG liabilities by structure optimization of dihydrofuran-fused tricyclic benzo[d]imidazole series - Potent, selective and orally efficacious microsomal prostaglandin E synthase-1 (mPGES-1) inhibitors: Part-2” (Bioorg Med Chem Lett, 2018).
# System: Cavia porcellus
# Test: Analgesic activity in Dunkin-Hartley guinea pig hyperalgesia pain model assessed as inhibition of LPS-induced hyperalgesia at 10 mg/kg, po administered 2 hrs prior to LPS challenge measured after 4.5 hrs relative to control
# Type: functional
# In short: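 Guinea pigs received compound orally, once daily, at 10, 30 or 100 mg/kg, 2 h before LPS was injected into the plantar surface of the right paw. Saline-injected animals served as the comparison for thermal hyperalgesia. Plasma and brain drug levels taken 7 h after dosing, mean of n = 6–9 per group, from a single experiment.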
smiles,measurement,value
O=C(O)Cc1ccccc1Nc1c(Cl)cccc1Cl [DICLOFENAC],inhibition in vivo at 10 mg/kg,85%
